# Test results: ChEMBL document CHEMBL1124531, “Intercalating agents with covalent bond forming capability. A novel type of potential anticancer agents. 2. Derivatives of chrysophanol and emodin” (1989)
# What was measured:
# Nucleic Acid [1] = experiment: Inhibitory activity against [3H]TdR incorporation into DNA in HL-60 cells during the initial 30-min period.; format: functional, cell-based; settings: Homo sapiens
# Procedure, shortened: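 HL-60 cells (2.5 × 10^6/mL) preincubated 15 min with compound at four to six concentrations in 0.2% DMSO, then pulsed with [3H-methyl]TdR (1 μCi, 0.15 nmol/mL) for 30 min; radioactivity in isolated DNA fraction counted; compound-free DMSO control as reference.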
# L1210 = experiment: Inhibitory activity against murine L1210 leukemic cell growth; format: functional; settings: Mus musculus, read-out: ID50 (the source's name)
# Nucleic Acid [2] = experiment: Ratio for human acute promyelocytic leukemia cells(HL-60) cell growth inhibition and [3H]TdR incorporation into DNA in HL-60 cells; format: functional, cell-based
# HL-60 = experiment: Inhibitory activity against human acute promyelocytic leukemia cells(HL-60) cell growth on 72 hr of exposure of the compound.; format: functional; settings: HL-60, 72 h, read-out: ID50 (the source's name)
SMILES,ID50 (Nucleic Acid [1]) [µM],IC50 (L1210) [µM],Ratio (Nucleic Acid [2]),IC50 (HL-60) [µM]
COc1cc(O)c2c(c1)C(=O)c1cc(CN(CCO)CCO)cc(O)c1C2=O,45,14,5.2,6.6
CCN(CC)Cc1cc(O)c2c(c1)C(=O)c1cc(OC)cc(O)c1C2=O,35,1.2,10.3,3.4
CCNCc1cc(OC)c2c(c1)C(=O)c1cc(OC)cc(OC)c1C2=O,13,9.8,0.76,17
O=C1c2cccc(O)c2C(=O)c2c(O)cc(CNCCO)cc21,15,0.16,17.4,
CCN(CC)Cc1cc(OC)c2c(c1)C(=O)c1cccc(OC)c1C2=O,19,130,6.3,30
O=C1c2cccc(O)c2C(=O)c2c(O)cc(CN3CCCC3)cc21,10,1.6,4.8,2.1
O=C1c2cccc(O)c2C(=O)c2c(O)cc(CBr)cc21,16,8.6,2.3,7.1
O=C1c2cccc(O)c2C(=O)c2c(O)cc(CNCCCO)cc21,16,0.67,5,3.2
COc1cc(O)c2c(c1)C(=O)c1cc(CN(CCCl)CCCl)cc(OC)c1C2=O,5.4,3.3,10.4,0.52
COc1cccc2c1C(=O)c1c(OC)cc(CN(CCCl)CCCl)cc1C2=O,14,13,7.8,1.8
O=C1c2cccc(O)c2C(=O)c2c(O)cc(CN(CCCl)CCCl)cc21,69,,383,0.18
COc1cc(O)c2c(c1)C(=O)c1cc(CBr)cc(O)c1C2=O,340,59,13.6,25
COc1cc(OC)c2c(c1)C(=O)c1cc(C(Br)Br)cc(OC)c1C2=O,58,41,9.7,6
CNC(=O)OCCN(CCOC(=O)NC)Cc1cc(OC)c2c(c1)C(=O)c1cccc(O)c1C2=O,12,89,1,12
CN(C)Cc1cc(O)c2c(c1)C(=O)c1cccc(O)c1C2=O,9.3,2.2,3.3,2.7
CCCCNCc1cc(O)c2c(c1)C(=O)c1cccc(O)c1C2=O,25,4.6,6.1,4.1
COc1cccc2c1C(=O)c1c(OC)cc(CN(CCO)CCO)cc1C2=O,14,> 50,0.03,490
O=C1c2cccc(O)c2C(=O)c2c(O)cc(CNCCCl)cc21,39,7.1,5.2,7.5
COc1cc(CN(CCO)CCO)cc2c1C(=O)c1c(O)cccc1C2=O,89,> 24,4.2,21
COc1cc(O)c2c(c1)C(=O)c1cc(CN(CCO)CCO)cc(OC)c1C2=O,9.6,8.8,0.02,> 500
COc1cc(O)c2c(c1)C(=O)c1cc(CBr)cc(OC)c1C2=O,70,0.068,41,1.7
COc1cc(CN(CCCl)CCCl)cc2c1C(=O)c1c(O)cccc1C2=O,15,,38.5,0.39
COc1cc(O)c2c(c1)C(=O)c1cc(CNCCCl)cc(O)c1C2=O,220,18,23.9,9.2
COc1cc(O)c2c(c1)C(=O)c1cc(C(Br)Br)cc(OC)c1C2=O,23,0.001,237,0.097
COc1cccc2c1C(=O)c1c(OC)cc(CNCCCl)cc1C2=O,19,26,0.22,86
CCN(CC)Cc1cc(OC)c2c(c1)C(=O)c1cc(OC)cc(OC)c1C2=O,4.2,6.9,0.53,7.9
COc1cc(O)c2c(c1)C(=O)c1cc(CNCCO)cc(O)c1C2=O,12,0.5,7.5,1.6
O=C1c2cccc(O)c2C(=O)c2c(O)cc(CN3CCCCC3)cc21,63,4,22.5,2.8

SMILES,ID50 (Nucleic Acid [1]) [µM],IC50 (L1210) [µM],Ratio (Nucleic Acid [2]),IC50 (HL-60) [µM]
CCNCc1cc(O)c2c(c1)C(=O)c1cc(OC)cc(O)c1C2=O,13,0.72,6.2,2.1
CCN(CC)Cc1cc(OC)c2c(c1)C(=O)c1cc(OC)cc(O)c1C2=O,180,6.9,26.9,6.7
COc1cc(CBr)cc2c1C(=O)c1c(O)cccc1C2=O,12,8.8,1.7,7.1
O=C1c2cccc(O)c2C(=O)c2c(O)cc(C(Br)Br)cc21,39,0.44,15.6,2.5
COc1cc(OC)c2c(c1)C(=O)c1cc(CBr)cc(OC)c1C2=O,12,0.68,0.14,84
COc1cc(OC)c2c(c1)C(=O)c1cc(C)cc(OC)c1C2=O,21,100,0.43,49
COc1cc(O)c2c(c1)C(=O)c1cc(CN(CCCl)CCCl)cc(O)c1C2=O,12,,19.7,0.61
COc1cc(OC)c2c(c1)C(=O)c1cc(CN(CCO)CCO)cc(OC)c1C2=O,17,> 27,0.17,100
COc1cccc2c1C(=O)c1c(OC)cc(C)cc1C2=O,19,28,1.9,
CCNCc1cc(O)c2c(c1)C(=O)c1cccc(O)c1C2=O,18,0.77,2.1,8.7
COc1cc(OC)c2c(c1)C(=O)c1cc(CNCCCl)cc(OC)c1C2=O,18,32,3.1,5.8
CC(C)NC(=O)OCCN(CCOC(=O)NC(C)C)Cc1cc(O)c2c(c1)C(=O)c1cccc(O)c1C2=O,17,27,0.63,27
CCNCc1cc(OC)c2c(c1)C(=O)c1cccc(OC)c1C2=O,29,1.2,0.6,48
COc1cccc2c1C(=O)c1c(OC)cc(CNCCO)cc1C2=O,46,140,0.84,55
CNC(=O)OCCN(CCOC(=O)NC)Cc1cc(O)c2c(c1)C(=O)c1cccc(O)c1C2=O,28,> 18,0.13,210
O=C1c2cccc(O)c2C(=O)c2c(O)cc(CN(CCO)CCO)cc21,14,5.9,4.2,3.3
CCN(CC)Cc1cc(OC)c2c(c1)C(=O)c1cccc(O)c1C2=O,14,12,2.7,5.2
COc1cccc2c1C(=O)c1c(OC)cc(CBr)cc1C2=O,11,9.2,2.5,4.4
COc1cccc2c1C(=O)c1c(OC)cc(C(Br)Br)cc1C2=O,9,0.89,4.3,2.1
CCN(CC)Cc1cc(O)c2c(c1)C(=O)c1cccc(O)c1C2=O,14,2.8,7.8,1.8
CNC(=O)OCCN(CCOC(=O)NC)Cc1cc(OC)c2c(c1)C(=O)c1cccc(OC)c1C2=O,9.4,72,0.99,9.5
O=C1c2cccc(O)c2C(=O)c2c(O)cc(Cn3ccnc3)cc21,43,7.4,9,4.8
COc1cc(O)c2c(c1)C(=O)c1cc(C(Br)Br)cc(O)c1C2=O,110,0.001,579,0.19
COc1cc(OC)c2c(c1)C(=O)c1cc(CN(CCCl)CCCl)cc(OC)c1C2=O,8.9,2.7,4.5,2
COc1cc(OC)c2c(c1)C(=O)c1cc(CNCCO)cc(OC)c1C2=O,26,17,0.24,110
NCc1cc(O)c2c(c1)C(=O)c1cccc(O)c1C2=O,25,8.5,2.3,11
COc1cc(C(Br)Br)cc2c1C(=O)c1c(O)cccc1C2=O,13,4.2e-05,217,0.06
